Measurements published in ChEMBL document CHEMBL5058577, “EUbOPEN Chemogenomics Library 2 (Multiplex)” (2022).

System: U2OS
Assay: Multiplex assay against U2OS
Type: toxicity, cell-based
Conditions: human
How it was run: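 Per cents of healthy-nucleus cells form the tubulin, mitochondrial-mass and membrane-permeability phenotype values. Live cells were stained at seeding with Hoechst33342, BioTracker Green Microtubule Cytoskeleton Dye, MitoTracker Red and Annexin V Alexa Fluor 680. After compound addition they were imaged on a CQ1 microscope at 37°C and 5% CO2, and CellPathfinder machine-learning gating split them into Hoechst high-intensity objects or normal cells, normal cells into healthy, pyknosed or fragmented nuclei, and pyknosed cells into mitotic or apoptotic.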

[1] = 12 h, 1 µM, compound concentration 1 uM, replicate 1
[2] = 12 h, 1 µM, compound concentration 1 uM, replicate 2
[3] = 12 h, 10 µM, compound concentration 10 uM, replicate 1
[4] = 12 h, 10 µM, compound concentration 10 uM, replicate 2
[5] = 24 h, 1 µM, compound concentration 1 uM, replicate 1
[6] = 24 h, 1 µM, compound concentration 1 uM, replicate 2
[7] = 24 h, 10 µM, compound concentration 10 uM, replicate 1
[8] = 24 h, 10 µM, compound concentration 10 uM, replicate 2
[9] = 48 h, 1 µM, compound concentration 1 uM, replicate 1
[10] = 48 h, 1 µM, compound concentration 1 uM, replicate 2
[11] = 48 h, 10 µM, compound concentration 10 uM, replicate 1
[12] = 48 h, 10 µM, compound concentration 10 uM, replicate 2

Cl.N=C(N)NC(=O)Cc1c(Cl)cccc1Cl [GUANFACINE HYDROCHLORIDE]
Population Apoptotic (%) [1]: 80% | Population Fragmented Nuclei (%) [1]: 28% | Population Healthy Nuclei (%) [1]: 55% | Population Hoechst High Intensity Objects (%) [1]: 4% | Population Membrane Permeable-Phenotype (%) [1]: 5% | Population Mitochondria Different-Phenotype (%) [1]: 1% | Population Mitotic Cells (%) [1]: 19% | Population Normal (%) [1]: 95% | Population Pyknosed Nuclei (%) [1]: 16% | Population Tubulin-Different-Phenotype (%) [1]: 2% | Total Cell Count [1]: 165 | Population Apoptotic (%) [2]: 100% | Population Fragmented Nuclei (%) [2]: 20% | Population Healthy Nuclei (%) [2]: 72% | Population Hoechst High Intensity Objects (%) [2]: 2% | Population Membrane Permeable-Phenotype (%) [2]: 8% | Population Mitochondria Different-Phenotype (%) [2]: 2% | Population Mitotic Cells (%) [2]: 0% | Population Normal (%) [2]: 97% | Population Pyknosed Nuclei (%) [2]: 7% | Population Tubulin-Different-Phenotype (%) [2]: 6% | Total Cell Count [2]: 129 | Population Apoptotic (%) [3]: 87% | Population Fragmented Nuclei (%) [3]: 27% | Population Healthy Nuclei (%) [3]: 61% | Population Hoechst High Intensity Objects (%) [3]: 1% | Population Membrane Permeable-Phenotype (%) [3]: 10% | Population Mitochondria Different-Phenotype (%) [3]: 3% | Population Mitotic Cells (%) [3]: 12% | Population Normal (%) [3]: 98% | Population Pyknosed Nuclei (%) [3]: 11% | Population Tubulin-Different-Phenotype (%) [3]: 7% | Total Cell Count [3]: 280 | Population Apoptotic (%) [4]: 77% | Population Fragmented Nuclei (%) [4]: 18% | Population Healthy Nuclei (%) [4]: 74% | Population Membrane Permeable-Phenotype (%) [4]: 12% | Population Mitochondria Different-Phenotype (%) [4]: 7% | Population Mitotic Cells (%) [4]: 22% | Population Pyknosed Nuclei (%) [4]: 7% | Population Tubulin-Different-Phenotype (%) [4]: 10% | Total Cell Count [4]: 130 | Population Apoptotic (%) [5]: 75% | Population Fragmented Nuclei (%) [5]: 32% | Population Healthy Nuclei (%) [5]: 56% | Population Hoechst High Intensity Objects (%) [5]: 3% | Population Membrane Permeable-Phenotype (%) [5]: 5% | Population Mitochondria Different-Phenotype (%) [5]: 3% | Population Mitotic Cells (%) [5]: 25% | Population Normal (%) [5]: 96% | Population Pyknosed Nuclei (%) [5]: 10% | Population Tubulin-Different-Phenotype (%) [5]: 2% | Total Cell Count [5]: 194 | Population Apoptotic (%) [6]: 83% | Population Fragmented Nuclei (%) [6]: 18% | Population Healthy Nuclei (%) [6]: 74% | Population Hoechst High Intensity Objects (%) [6]: 0% | Population Membrane Permeable-Phenotype (%) [6]: 8% | Population Mitochondria Different-Phenotype (%) [6]: 4% | Population Mitotic Cells (%) [6]: 16% | Population Normal (%) [6]: 99% | Population Pyknosed Nuclei (%) [6]: 7% | Population Tubulin-Different-Phenotype (%) [6]: 5% | Total Cell Count [6]: 160 | Population Apoptotic (%) [7]: 84% | Population Fragmented Nuclei (%) [7]: 25% | Population Healthy Nuclei (%) [7]: 64% | Population Hoechst High Intensity Objects (%) [7]: 0% | Population Membrane Permeable-Phenotype (%) [7]: 9% | Population Mitochondria Different-Phenotype (%) [7]: 2% | Population Mitotic Cells (%) [7]: 15% | Population Normal (%) [7]: 99% | Population Pyknosed Nuclei (%) [7]: 9% | Population Tubulin-Different-Phenotype (%) [7]: 4% | Total Cell Count [7]: 326 | Population Apoptotic (%) [8]: 83% | Population Fragmented Nuclei (%) [8]: 15% | Population Healthy Nuclei (%) [8]: 76% | Population Hoechst High Intensity Objects (%) [8]: 2% | Population Membrane Permeable-Phenotype (%) [8]: 10% | Population Mitochondria Different-Phenotype (%) [8]: 4% | Population Mitotic Cells (%) [8]: 16% | Population Normal (%) [8]: 97% | Population Pyknosed Nuclei (%) [8]: 7% | Population Tubulin-Different-Phenotype (%) [8]: 5% | Total Cell Count [8]: 160 | Population Apoptotic (%) [9]: 89% | Population Fragmented Nuclei (%) [9]: 28% | Population Healthy Nuclei (%) [9]: 60% | Population Hoechst High Intensity Objects (%) [9]: 2% | Population Membrane Permeable-Phenotype (%) [9]: 4% | Population Mitochondria Different-Phenotype (%) [9]: 3% | Population Mitotic Cells (%) [9]: 10% | Population Normal (%) [9]: 97% | Population Pyknosed Nuclei (%) [9]: 10% | Population Tubulin-Different-Phenotype (%) [9]: 3% | Total Cell Count [9]: 262 | Population Apoptotic (%) [10]: 90% | Population Fragmented Nuclei (%) [10]: 16% | Population Healthy Nuclei (%) [10]: 73% | Population Hoechst High Intensity Objects (%) [10]: 3% | Population Membrane Permeable-Phenotype (%) [10]: 8% | Population Mitochondria Different-Phenotype (%) [10]: 4% | Population Mitotic Cells (%) [10]: 9% | Population Normal (%) [10]: 96% | Population Tubulin-Different-Phenotype (%) [10]: 6% | Total Cell Count [10]: 217 | Population Apoptotic (%) [11]: 90% | Population Fragmented Nuclei (%) [11]: 21% | Population Healthy Nuclei (%) [11]: 68% | Population Hoechst High Intensity Objects (%) [11]: 2% | Population Membrane Permeable-Phenotype (%) [11]: 8% | Population Mitochondria Different-Phenotype (%) [11]: 3% | Population Mitotic Cells (%) [11]: 9% | Population Normal (%) [11]: 97% | Population Pyknosed Nuclei (%) [11]: 10% | Population Tubulin-Different-Phenotype (%) [11]: 4% | Total Cell Count [11]: 440 | Population Apoptotic (%) [12]: 95% | Population Fragmented Nuclei (%) [12]: 14% | Population Healthy Nuclei (%) [12]: 74% | Population Hoechst High Intensity Objects (%) [12]: 1% | Population Membrane Permeable-Phenotype (%) [12]: 10% | Population Mitochondria Different-Phenotype (%) [12]: 1% | Population Mitotic Cells (%) [12]: 4% | Population Normal (%) [12]: 98% | Population Pyknosed Nuclei (%) [12]: 11% | Population Tubulin-Different-Phenotype (%) [12]: 3% | Total Cell Count [12]: 213
